Source: PubChem BioAssay (The Scripps Research Institute Molecular Screening Center)
Hits are enriched below; roughly 2.7% of the tested compounds scored in any of these assays.
GSTO1 inh = inhibitors of recombinant GSTO1, primary screen, counter-screen for RBBP9 inhibitor project, biochemical, fluorescence polarization | Glutathione S-transferase omega-1 (Homo sapiens), P78417 | AID 1974, 2009 | hit rate 1.1% among 300,000 | activity-based probe fluorescence polarization | inhibition, % at 5.96 µM;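 active means inhibition above the campaign mean inhibition plus 3 SD, cut at about 35% in these data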;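 further: 0% = GSTO1-1 with DMSO and 100% = wells lacking GSTO1-1 enzyme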
SIAE inh = human SIAE inhibitors, primary screen, biochemical, fluorescence polarization, FP-Rh probe, 1536-well HTS. Sialate O-acetylesterase (Homo sapiens), Q9HAT2. SIAE FP-Rh probe binding. inhibition, % at 9.66 µM. hit rate 0.69% among 370,000;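 active means inhibition above a cutoff: mean of compounds within the control limits plus 3 SD of those, cut at about 17% in these data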;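 further: 0% = plate median of compound wells and 100% = probe without SIAE protein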
PAD4 inh = human PAD4 inhibitors, primary screen, biochemical, fluorescence polarization, 1536-well format | AID 485272, 2010 | inhibition, % at 6.36 µM | Protein-arginine deiminase type-4 (Homo sapiens), Q9UM07 | recombinant PAD4, RCA probe fluorescence polarization | hit rate 0.41% among 330,000;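 active means percent inhibition above a cutoff equal to the mean of all tested compounds plus 3 SD, cut at about 15% in these data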;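 further: 0% = PAD4 with RCA probe and DMSO and 100% = probe without PAD4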
PRMT1 inh = PRMT1 methyltransferase inhibitors, primary screen, biochemical, fluorescence polarization; recombinant PRMT1, activity-based probe fluorescence polarization; Protein arginine N-methyltransferase 1 (Homo sapiens), Q99873; inhibition, % at 2.79 µM; hit rate 1.3% among 370,000; AID 652257, 2013;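 active means inhibition above about 21% made by adding two undisclosed values, limit read from the data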
Target sequence (Q99873 whole entry, looked up): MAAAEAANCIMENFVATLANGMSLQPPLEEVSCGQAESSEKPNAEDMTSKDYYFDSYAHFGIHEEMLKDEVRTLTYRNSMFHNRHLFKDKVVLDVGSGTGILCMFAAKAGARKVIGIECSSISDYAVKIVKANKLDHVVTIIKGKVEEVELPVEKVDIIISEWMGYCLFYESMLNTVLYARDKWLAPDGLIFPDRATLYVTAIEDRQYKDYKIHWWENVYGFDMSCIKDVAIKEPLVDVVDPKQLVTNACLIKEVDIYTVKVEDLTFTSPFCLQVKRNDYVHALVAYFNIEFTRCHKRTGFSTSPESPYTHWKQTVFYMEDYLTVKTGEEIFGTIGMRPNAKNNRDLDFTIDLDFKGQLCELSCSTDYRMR
RBBP9 inh = human RBBP9 inhibitors, primary screen, biochemical, fluorescence polarization, FP-Rh probe, HTS. recombinant RBBP9. hit rate 0.2% among 220,000. AID 1515, 2009. Serine hydrolase RBBP9 (Homo sapiens), O75884. inhibition, % at 7.94 µM;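 active means inhibition above the campaign mean of all tested compounds plus 3 SD, cut at about 14% in these data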;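 further: plate controls were DMSO wells with RBBP9 for no effect and wells lacking RBBP9 protein for full effect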
Target sequence (O75884 whole entry, looked up): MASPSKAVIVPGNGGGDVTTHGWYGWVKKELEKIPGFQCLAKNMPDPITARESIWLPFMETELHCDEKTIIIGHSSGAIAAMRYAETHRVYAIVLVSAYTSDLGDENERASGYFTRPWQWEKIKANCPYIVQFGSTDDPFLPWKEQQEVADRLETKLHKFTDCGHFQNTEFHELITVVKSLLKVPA
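System: RBBP9 protein / Buffer or medium: Tris/NaCl buffer pH 8.0 with 0.1% Pluronic / Probe or stimulus: Serine-hydrolase probe FP-Rh, 375 nM pre-mixing / Dosing: 7.94 µM single dose, 0.794% DMSO / Times: enzyme-compound preincubation 30 min, then probe labeling 45 min, 25 °C / Technique: fluorescence polarization (mP), excitation 525 nm, emission 598 nm / Replication: singlicate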
SIAE inh conf = human SIAE inhibitors, retest, confirmation, biochemical, fluorescence polarization, FP-Rh probe, triplicate | shares compounds with SIAE inh | SIAE FP-Rh activity-based probe | inhibition, % at 9.66 µM | hit rate 13% among 2,300 | AID 1117263, 2014;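 active means mean inhibition of the replicates above the hit cutoff set in the primary screen, cut at about 17% in these data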;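 further: 0% = SIAE with DMSO and probe and 100% = probe without SIAE; inhibitors lower polarization as more probe stays unbound to SIAE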
Active calls of the source: *; x = no result given.

SMILES	GSTO1 inh	SIAE inh	PAD4 inh	PRMT1 inh	RBBP9 inh	SIAE inh conf
COc1ccc(NC(=O)c2cc3c(-c4ccc(OC)c(OC)c4)nn(C)c3s2)cc1OC	3	19*	-3	0	4	13
CCOC(=O)c1ccc(N2C(=O)CC(N3CCCC(C)C3)C2=O)cc1 (stereo not drawn)	7	-2	-2	8	9	x
CCOCCCNC(=O)CN1C(=O)CSc2cc(S(=O)(=O)N3CCCCCC3)ccc21	13	31*	-1	-2	2	0
COc1ccc(-c2csc3nc(-c4ccccc4F)oc(=O)c23)cc1	-49	-4	-2	-2	2	x
COCc1cc(C)nc(SCC(=O)Nc2ccc3c(c2)OCO3)c1C#N	-4	17*	6	-3	-12	0
COc1ccc(NC(=O)N(C)C[C@H]2OCc3cnnn3CCCC(=O)N([C@H](C)CO)C[C@@H]2C)c(OC)c1	x	21*	x	4	x	0
COc1cccc(OCCSc2nc(C)c(Cc3ccccc3)c(=O)[nH]2)c1	-4	-1	-1	3	-1	x
Nc1ccn([C@@H]2O[C@H](C(=O)NCc3ccc4c(c3)OCO4)[C@@H](O)[C@H]2O)c(=O)n1	x	52*	x	-4	x	49*
CCCCN1CCN=C1N(C)C	-1	17*	0	2	x	3
CCN(CC)c1ccc(/C=N/NC(=O)c2nnn(-c3nonc3N)c2-c2ccc(C)cc2)cc1	-2	25*	-2	-2	x	4
O=[N+]([O-])c1ccc(O)c(/C=N/Nc2nc3ccccc3[nH]2)c1	5	19*	-1	-2	2	11
Cc1cc(-c2csc(NC(=O)c3ccc(=O)[nH]c3)n2)c(C)n1Cc1ccccc1	-15	26*	-7	10	-8	0
C/C(N)=C(/C#N)C(=O)COC(=O)CNS(=O)(=O)c1ccc2ccccc2c1	10	5	2	-3	-12	x
CC(OC(=O)CN1C(=O)C2CC=CCC2C1=O)C(=O)Nc1ccc(F)cc1Cl (stereo not drawn)	-2	-4	-2	-2	x	x
S=c1[nH]nc(COc2ccccc2)n1/N=C/c1ccc(Cl)c(Cl)c1	1	1	2	1	x	x
CCn1nnnc1NCc1ccc(SC)cc1	x	17*	x	-5	x	8
O=C(CC1SC(=Nc2ccccc2)N(CCO)C1=O)Nc1ccccc1 (stereo not drawn)	1	-3	-4	1	-5	x
CSc1ccc(/C=C/C(=O)c2ccc(NC(=O)Cc3ccccc3)cc2)cc1	-23	31*	4	0	-8	45*
CC12CN3CCN(CC(C3)/C1=N/N=C/c1cccc([N+](=O)[O-])c1)C2	0	17*	-4	-6	-6	0
COc1ccc(C2=CC(=O)OC3(CCCCC3)O2)cc1	-4	19*	0	0	3	-4
CCc1nnc(NS(=O)(=O)c2ccc(N/C=C(\C=O)c3nc4cc(Cl)ccc4o3)cc2)s1	-21	-9	-3	2	4	x
CCCOc1ccc(C(=O)N/N=C/c2c[nH]c3ccc(Br)cc23)cc1	-18	19*	-4	4	x	-12
c1ccc2c(c1)CCN(c1nc3ccccc3n3cnnc13)C2	-5	18*	1	5	-7	-7
CC(/C=C/c1ccc(N(C)C)cc1)=N\N=C1\NC(=O)CC(C(=O)Nc2ccccc2)S1 (stereo not drawn)	10	19*	0	2	-2	7
Nc1ccc(C(=O)N/N=C/c2sc(N3CCOCC3)nc2-c2ccccc2)cc1	6	17*	1	1	-7	4
SMILES	GSTO1 inh	SIAE inh	PAD4 inh	PRMT1 inh	RBBP9 inh	SIAE inh conf
O=C(O)CCCn1cc(NC(=O)c2cc(F)c(F)cc2Cl)cn1	25	-2	-1	-2	4	x
Cc1ccc(CN2CCN(/N=C/c3ccc(C(=O)O)cc3)CC2)cc1	2	2	5	0	-4	x
COc1ccccc1N1CCN(Cc2ccco2)CC1	4	-68	-1	5	-3	x
COc1cc(C2C(C#N)=C(N)N(c3cccnc3)C3=C2C(=O)CCC3)ccc1O (stereo not drawn)	11	4	-2	7	-3	x
O=C(Nc1ccc(Cl)cc1)NC1CCCCNC1=O (stereo not drawn)	4	-2	-1	1	-1	x
COC(=O)CCC(=O)OC1(C)C(=O)C=C2C=C(c3ccsc3)OC=C2C1=O (stereo not drawn)	32	x	-14	x	x	x
CCCNC(=O)NC(=O)CSc1nc(C)cs1	-7	-5	0	-2	6	x
O=C(NC(c1ccccc1)c1ccccc1)C1(c2cccs2)CCOCC1	2	x	-1	x	2	x
O=C(NCCCN1CCOCC1)c1ccc(S(=O)(=O)Nc2ccccc2F)cc1	3	17*	-2	0	x	-2
CCOc1cc(N2CCOCC2)c(OCC)cc1NC(=O)c1ccc(NC(C)=O)cc1	7	23*	-1	-1	-9	3
CS(=O)(=O)N1CCC(c2noc(-c3ccc(C(F)(F)F)cc3)n2)CC1	-4	28*	2	-1	-3	-1
O=C(NC(=S)N1CCOCC1)c1cn(-c2ccccc2)nc1-c1ccc(F)cc1	x	28*	-3	-4	x	0
COc1cc(NC(=O)c2cccs2)c(OC)cc1NC(=O)Cc1ccccc1	1	19*	3	3	x	0
CC(Sc1nc(-c2ccccc2)c(-c2ccccc2)[nH]1)C(=O)NCC1CCCO1 (stereo not drawn)	x	21*	x	-4	x	-2
C1CCN(CCCNC2C3CC4CC(C3)CC2C4)C1 (stereo not drawn)	-1	1	4	-1	-10	x
CCOc1ccccc1OCCC(=O)NNC(=O)Cn1nc(C)cc1C	1	17*	-1	-2	x	4
CC1(C)CC(=O)C2=C(C1)NC1=C(C(=O)c3ccccc31)C2c1ccc(Cl)cc1 (stereo not drawn)	0	30*	3	1	-4	14
CN(CCCCCCCCC(=O)/C=N/O)Cc1ccccc1	2	22*	2	-1	10	9
CCOC(=O)c1[nH]c(C)c(C(=O)N2CCOCC2)c1C	9	22*	2	3	-3	2
Oc1ccc2ccccc2c1/C=C/c1ccc2c(Br)cc(Br)c(O)c2n1	x	23*	x	-5	x	16
OCCN1CCN(c2ncnc3c2ncn3[C@H]2CN(Cc3ccc(F)cc3)C[C@@H](CO)O2)CC1	x	-4	x	1	x	x
CC(C)c1ccc(NC2CCCN(C(=O)c3cccnc3)C2)cc1 (stereo not drawn)	0	9	-4	1	x	x
CC(Cn1nnc2ccccc21)C(=O)O (stereo not drawn)	6	-3	-2	-6	0	x
Cc1sc(NC(=O)CS(=O)(=O)c2ccccc2)c(C(N)=O)c1C	0	17*	-3	-2	x	1
COC(=O)[C@]1(C)CCC[C@@]2(C)C3CC[C@@]4(C)C[C@]3(CCC21)CC(=O)N4 (stereo partly drawn)	x	-4	2	-3	x	x
